From ChEMBL document CHEMBL3352791, “Thioaryl naphthylmethanone oxime ether analogs as novel anticancer agents” (J Med Chem, 2014)
Calls of active or inactive are those of the source. No cut-off for these calls is given here.

Experiments:
[1] = test system: MCF7; assay: Cell cycle arrest in human […] cells assessed as accumulation at G1 phase at 2.5 uM by propidium iodide staining by FACS analysis (reference value: 62.88%); type: functional
[2] = test system: MCF7; assay: Antitumor activity against human MCF7 cells xenografted in NIH-3 mouse assessed as increase in TUNEL positive cells at 16 mg/kg, po for 25 days relative to control; type: functional
[3] = test system: HEK293; assay: Antiproliferative activity against HEK293 cells after 24 hrs by MTT assay; type: functional, cell-based; settings: Homo sapiens, HEK293, 24 h
In short: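 MTT viability: cells seeded at 1×10^4 per well in DMEM with 10% FBS, left to adhere overnight, then serum-starved 4 h. Compounds were given at a range of doses, with 0.1% DMSO vehicle as control. EC50 was taken from dose-response curves spanning 100nM-50µM. Data are mean ± SEM from at least three independent experiments.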

[4] = test system: Mus musculus; assay: Toxicity in human MCF7 cells xenografted in NIH-3 mouse assessed as changed in body weight at 16 mg/kg, po for 29 days relative to control; type: organism-based; parameters: dose 16 mg/kg, route oral; settings: in vivo, 696 h
[5] = test system: MDA-MB-231; assay: Antiproliferative activity against human ER-positive MDA-MB-231 cells after 72 hrs by MTT assay; type: functional, cell-based; settings: MDA-MB-231, 72 h
[6] = test system: MDA-MB-231; assay: Cell cycle arrest in human […] cells assessed as accumulation at G1 phase at 5 uM by propidium iodide staining by FACS analysis (reference value: 63.74%); type: functional
[7] = test system: Mus musculus; assay: Toxicity in human MCF7 cells xenografted in NIH-3 mouse assessed as changed in body weight at 8 mg/kg, po for 29 days relative to control; type: organism-based; parameters: dose 8 mg/kg, route oral; settings: in vivo, 696 h
[8] = test system: MDA-MB-231; assay: Cell cycle arrest in human […] cells assessed as accumulation at G1 phase at 7.5 uM by propidium iodide staining by FACS analysis (reference value: 63.74%); type: functional
[9] = test system: MCF7; assay: Cell cycle arrest in human […] MCF7 cells assessed as accumulation at S phase at 2.5 uM by propidium iodide staining by FACS analysis (reference value: 24.76%); type: functional
[10] = test system: MCF7; assay: Antiproliferative activity against human […] cells assessed as growth recovery treated up to 5 uM for 24 hrs followed by maintained in drug free medium for 72 hrs by MTT assay; type: functional
[11] = target: Ribosomal protein S6 kinase beta-1 (Homo sapiens) (UniProt P23443); assay: Inhibition of p70S6K (unknown origin) at 10 uM
In short: (§1)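 Cell-free kinase profiling was run as a standard 33P-ATP-based in vitro kinase assay.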

[12] = test system: MDA-MB-231; assay: Inhibition of IGF1 expression in human MDA-MB-231 cells at 5 uM by ELISA; type: functional, cell-based
[13] = target: Epidermal growth factor receptor (Homo sapiens) (UniProt P00533); assay: Inhibition of EGF-induced EGFR phosphorylation at Tyr845 in human MDA-MB-231 cells at 1 uM by ELISA; type: cell-based
In short: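 MDA-MB-231 cells pretreated 1 h in serum-free medium, then EGF-stimulated for 15 min and lysed. Equal lysate protein (Bradford) assayed by ELISA kits for p-EGFR (Tyr1068, Tyr845, Tyr1173) and p-HER2. Absorbance read at 450 nm, normalized to total EGFR or HER2.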

[14] = test system: MCF7; assay: Antitumor activity against human MCF7 cells xenografted in NIH-3 mouse assessed as reduction in PCNA level in tumor at 16 mg/kg, po for 25 days by Western blot analysis; type: functional, organism-based; parameters: dose 16 mg/kg
[15] = test system: MDA-MB-231; assay: Induction of PTEN expression in human MDA-MB-231 cells at 1 uM after 24 hrs by qPCR analysis; type: functional, cell-based
In short: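 qPCR on MDA-MB-231 cells treated with 1µM compound; GAPDH as internal control.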

[16] = target: Epidermal growth factor receptor (Homo sapiens) (UniProt P00533); assay: Inhibition of EGF-induced EGFR phosphorylation at Tyr1173 in human MCF7 cells at 0.1 uM by ELISA; type: cell-based
[17] = target: RAC-alpha serine/threonine-protein kinase (Homo sapiens) (UniProt P31749); assay: Inhibition of EGF-induced AKT phosphorylation in human MDA-MB-231 cells at 1 uM by ELISA; type: cell-based
[18] = test system: MDA-MB-231; assay: Inhibition of TGF-betaR1 expression in human MDA-MB-231 cells at 1 uM after 24 hrs by qPCR analysis; type: functional, cell-based
In short: (§2)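 Gene expression was measured by qPCR in MDA-MB-231 breast cancer cells treated with 1µM compound. GAPDH served as the housekeeping internal control.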

[19] = test system: MDA-MB-231; assay: Cytotoxicity against human […] cells assessed as cell viability at 5 uM by MTT assay in presence of z-IETD-FMK caspase-8 inhibitor; type: functional, cell-based
In short: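 Cells seeded 1×10^4/well in DMEM with 10% FBS, adhered overnight, serum-starved 4 h; pre-incubated 2 h with Z-IETD-FMK or Z-LEHD-FMK (10µM each), then 5μM compound for a further 24 h; viability by MTT.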

[20] = test system: MCF7; assay: Induction of apoptosis in human MCF7 cells xenografted in NIH-3 mouse assessed as decrease in cyclin D1 in tumor at 16 mg/kg, po for 25 days by qPCR; type: functional, organism-based; parameters: dose 16 mg/kg
[21] = test system: MCF7; assay: Induction of apoptosis in human […] cells assessed as caspase 3 activation at 2.5 to 7.5 uM by Caspase-Glo assay; type: functional, cell-based
In short: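 Caspase-3 activity by Caspase-Glo 3 luminescent kit.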

[22] = target: Mitogen-activated protein kinase; ERK1/ERK2 (Homo sapiens) (UniProt P27361+P28482); assay: Inhibition of basal level ERK1/2 phosphorylation in human MCF7 cells at 1 uM by ELISA; type: cell-based
[23] = test system: MDA-MB-231; assay: Antiproliferative activity against human […] cells assessed as absence of growth recovery treated > 5 uM for 24 hrs followed by maintained in drug free medium for 72 hrs by MTT assay; type: functional, cell-based
[24] = test system: Mast/stem cell growth factor receptor Kit (Homo sapiens), P10721 [D816V]; assay: Inhibition of cKit D816V mutant (unknown origin) at 10 uM; in short: as §1
[25] = test system: MDA-MB-231; assay: Inhibition of EGF expression in human MDA-MB-231 cells at 5 uM by ELISA; type: functional, cell-based
[26] = test system: MDA-MB-231; assay: Antiproliferative activity against human […] cells at 2.5 to 7.5 uM by annexin V-FITC/propidium iodide staining-based flow cytometric analysis; type: functional, cell-based
[27] = test system: MDA-MB-231; assay: Inhibition of TGF-beta1 expression in human MDA-MB-231 cells at 1 uM after 24 hrs by qPCR analysis; type: functional, cell-based; in short: as §2
[28] = target: Mast/stem cell growth factor receptor Kit (Homo sapiens) (UniProt P10721); assay: Inhibition of cKit (unknown origin) at 10 uM; in short: as §1
[29] = test system: Mast/stem cell growth factor receptor Kit (Homo sapiens), P10721 [D816H]; assay: Inhibition of cKit D816H mutant (unknown origin) at 10 uM; in short: as §1
[30] = target: Epidermal growth factor receptor (Homo sapiens) (UniProt P00533); assay: Inhibition of EGF-induced EGFR phosphorylation at Tyr992 in human MCF7 cells at 1 uM by ELISA; type: cell-based
[31] = target: Epidermal growth factor receptor (Homo sapiens) (UniProt P00533); assay: Inhibition of EGF-induced EGFR phosphorylation at Tyr1148 in human MCF7 cells at 1 uM by ELISA; type: cell-based

Chain of Epidermal growth factor receptor (Homo sapiens) (P00533 whole entry): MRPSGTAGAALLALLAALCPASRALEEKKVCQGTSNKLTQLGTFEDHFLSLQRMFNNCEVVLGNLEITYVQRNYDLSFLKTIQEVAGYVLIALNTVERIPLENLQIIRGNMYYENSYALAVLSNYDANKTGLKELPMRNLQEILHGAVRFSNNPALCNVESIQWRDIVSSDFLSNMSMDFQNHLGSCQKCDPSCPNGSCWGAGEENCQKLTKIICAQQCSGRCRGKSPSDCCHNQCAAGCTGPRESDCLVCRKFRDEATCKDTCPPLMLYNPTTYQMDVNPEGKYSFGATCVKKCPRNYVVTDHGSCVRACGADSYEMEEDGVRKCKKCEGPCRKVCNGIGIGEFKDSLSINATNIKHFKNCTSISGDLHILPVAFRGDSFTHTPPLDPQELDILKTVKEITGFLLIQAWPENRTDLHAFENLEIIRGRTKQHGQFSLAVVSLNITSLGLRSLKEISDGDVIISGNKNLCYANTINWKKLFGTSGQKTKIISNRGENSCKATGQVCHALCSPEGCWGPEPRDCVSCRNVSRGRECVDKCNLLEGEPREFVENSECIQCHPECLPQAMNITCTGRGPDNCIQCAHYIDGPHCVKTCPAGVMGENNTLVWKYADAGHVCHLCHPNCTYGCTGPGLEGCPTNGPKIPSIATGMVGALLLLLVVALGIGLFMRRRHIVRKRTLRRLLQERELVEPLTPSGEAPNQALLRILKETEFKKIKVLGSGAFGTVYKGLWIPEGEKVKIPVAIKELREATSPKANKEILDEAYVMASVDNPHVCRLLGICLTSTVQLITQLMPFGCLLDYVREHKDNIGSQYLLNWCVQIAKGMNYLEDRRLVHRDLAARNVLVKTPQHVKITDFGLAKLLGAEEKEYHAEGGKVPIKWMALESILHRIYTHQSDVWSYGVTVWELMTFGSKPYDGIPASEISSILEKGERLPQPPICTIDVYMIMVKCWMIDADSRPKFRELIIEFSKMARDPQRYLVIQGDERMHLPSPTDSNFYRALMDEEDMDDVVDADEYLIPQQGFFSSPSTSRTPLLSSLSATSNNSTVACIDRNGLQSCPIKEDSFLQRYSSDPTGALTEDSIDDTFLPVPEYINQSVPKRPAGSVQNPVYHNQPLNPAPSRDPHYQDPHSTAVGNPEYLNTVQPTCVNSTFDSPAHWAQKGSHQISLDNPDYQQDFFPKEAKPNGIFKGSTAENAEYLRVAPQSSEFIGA
Chain of Ribosomal protein S6 kinase beta-1 (Homo sapiens) (P23443 whole entry, looked up): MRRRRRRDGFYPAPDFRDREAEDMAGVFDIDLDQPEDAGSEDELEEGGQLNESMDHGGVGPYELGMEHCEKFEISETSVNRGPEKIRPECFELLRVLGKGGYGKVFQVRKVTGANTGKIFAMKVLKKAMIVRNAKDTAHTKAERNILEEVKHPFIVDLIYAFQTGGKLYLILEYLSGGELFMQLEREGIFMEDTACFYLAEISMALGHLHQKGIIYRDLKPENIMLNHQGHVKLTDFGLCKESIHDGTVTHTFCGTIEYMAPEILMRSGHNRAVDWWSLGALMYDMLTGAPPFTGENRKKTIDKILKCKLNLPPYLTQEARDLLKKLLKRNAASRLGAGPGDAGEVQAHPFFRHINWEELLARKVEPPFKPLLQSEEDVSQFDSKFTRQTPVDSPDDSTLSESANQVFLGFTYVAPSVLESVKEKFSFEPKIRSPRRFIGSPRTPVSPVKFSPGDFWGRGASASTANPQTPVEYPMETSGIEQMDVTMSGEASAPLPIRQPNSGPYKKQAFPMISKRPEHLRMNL
Chain of RAC-alpha serine/threonine-protein kinase (Homo sapiens) (P31749 whole entry): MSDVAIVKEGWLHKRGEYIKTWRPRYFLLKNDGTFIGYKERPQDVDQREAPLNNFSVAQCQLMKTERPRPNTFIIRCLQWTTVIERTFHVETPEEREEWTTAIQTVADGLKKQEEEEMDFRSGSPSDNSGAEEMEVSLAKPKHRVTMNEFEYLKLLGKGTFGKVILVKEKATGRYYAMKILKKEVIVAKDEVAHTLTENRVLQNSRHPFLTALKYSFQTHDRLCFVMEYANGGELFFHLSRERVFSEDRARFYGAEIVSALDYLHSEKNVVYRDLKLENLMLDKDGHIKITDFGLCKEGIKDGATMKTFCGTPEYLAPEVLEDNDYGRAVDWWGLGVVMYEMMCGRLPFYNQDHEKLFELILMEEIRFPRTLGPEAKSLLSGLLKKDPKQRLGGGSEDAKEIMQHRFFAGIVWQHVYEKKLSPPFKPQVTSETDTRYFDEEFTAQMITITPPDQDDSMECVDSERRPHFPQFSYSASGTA
Chain of Mast/stem cell growth factor receptor Kit (Homo sapiens) (P10721 whole entry): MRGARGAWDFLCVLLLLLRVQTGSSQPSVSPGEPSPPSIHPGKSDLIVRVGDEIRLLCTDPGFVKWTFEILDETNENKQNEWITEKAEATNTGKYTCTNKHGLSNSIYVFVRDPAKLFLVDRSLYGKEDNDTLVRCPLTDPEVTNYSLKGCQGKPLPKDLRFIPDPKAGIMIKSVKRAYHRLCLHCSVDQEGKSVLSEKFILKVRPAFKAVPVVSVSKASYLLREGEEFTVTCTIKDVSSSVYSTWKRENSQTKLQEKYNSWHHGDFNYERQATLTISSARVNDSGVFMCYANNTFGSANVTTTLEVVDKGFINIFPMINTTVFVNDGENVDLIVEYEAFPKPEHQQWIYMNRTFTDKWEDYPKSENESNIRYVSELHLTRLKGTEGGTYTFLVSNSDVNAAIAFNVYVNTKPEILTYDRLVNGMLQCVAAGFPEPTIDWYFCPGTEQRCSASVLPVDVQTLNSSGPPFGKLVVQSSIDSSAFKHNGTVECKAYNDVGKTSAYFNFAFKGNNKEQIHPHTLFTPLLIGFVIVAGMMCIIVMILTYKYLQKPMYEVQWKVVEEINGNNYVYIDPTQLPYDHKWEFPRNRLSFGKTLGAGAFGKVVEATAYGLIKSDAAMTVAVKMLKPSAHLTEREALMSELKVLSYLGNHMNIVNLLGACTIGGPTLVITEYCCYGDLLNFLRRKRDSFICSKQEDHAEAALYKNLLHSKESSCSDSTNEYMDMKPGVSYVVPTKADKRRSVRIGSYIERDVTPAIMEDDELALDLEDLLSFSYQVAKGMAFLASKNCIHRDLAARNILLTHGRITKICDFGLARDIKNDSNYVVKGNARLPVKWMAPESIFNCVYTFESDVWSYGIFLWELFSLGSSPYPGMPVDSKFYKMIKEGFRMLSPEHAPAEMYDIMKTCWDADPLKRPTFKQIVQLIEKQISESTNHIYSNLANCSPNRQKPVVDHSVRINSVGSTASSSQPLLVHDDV
Chain of Mast/stem cell growth factor receptor Kit (Homo sapiens), P10721 [D816H] (P10721 whole entry D816H): as the sequence (P10721 whole entry) above, with D816H counted along it
Chain of Mitogen-activated protein kinase; ERK1/ERK2 (Homo sapiens) (P27361 whole entry, looked up): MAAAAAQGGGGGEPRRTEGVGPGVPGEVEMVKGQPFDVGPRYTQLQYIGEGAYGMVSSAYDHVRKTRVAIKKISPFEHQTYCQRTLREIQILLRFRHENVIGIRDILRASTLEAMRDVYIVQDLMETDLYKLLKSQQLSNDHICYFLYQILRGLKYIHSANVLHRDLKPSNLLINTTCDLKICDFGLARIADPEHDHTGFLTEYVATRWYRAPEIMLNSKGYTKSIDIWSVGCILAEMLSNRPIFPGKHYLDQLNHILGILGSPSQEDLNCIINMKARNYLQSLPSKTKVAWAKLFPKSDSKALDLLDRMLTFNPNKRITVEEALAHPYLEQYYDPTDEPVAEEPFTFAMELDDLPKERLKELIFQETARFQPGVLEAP
Chain of Mitogen-activated protein kinase; ERK1/ERK2 (Homo sapiens) (P28482 whole entry, looked up): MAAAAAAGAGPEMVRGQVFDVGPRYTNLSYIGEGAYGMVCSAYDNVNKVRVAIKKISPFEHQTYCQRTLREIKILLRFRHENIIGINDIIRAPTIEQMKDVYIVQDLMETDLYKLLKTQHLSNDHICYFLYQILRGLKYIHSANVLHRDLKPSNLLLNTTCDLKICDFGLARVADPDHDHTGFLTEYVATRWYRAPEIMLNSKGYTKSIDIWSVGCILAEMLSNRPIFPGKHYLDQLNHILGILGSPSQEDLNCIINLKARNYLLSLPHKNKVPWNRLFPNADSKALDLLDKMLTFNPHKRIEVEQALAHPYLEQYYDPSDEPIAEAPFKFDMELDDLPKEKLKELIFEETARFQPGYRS
Chain of Mast/stem cell growth factor receptor Kit (Homo sapiens), P10721 [D816V] (P10721 whole entry D816V): as the sequence (P10721 whole entry) above, with D816V counted along it

## CCN(CC)CCO/N=C(\c1ccc(SC)cc1)c1cccc2ccccc12.O=C(O)C(=O)O
[1]
  Activity: 70.71%
[2]
  Activity: >50%
[3]
  IC50: 20 µM
[4]
  Activity: Non-toxic
[5]
  EC50: 1 µM
[6]
  Activity: 88%
[7]
  Activity: Non-toxic
[8]
  Activity: 91.17%
[9]
  Activity: 16.82%
[10]
  Activity: 50%

## CCN(CC)CCO/N=C(\c1ccc(SC)cc1)c1cccc2ccccc12
[11]
  inhibition: inactive
[12]
  inhibition: inactive
[13]
  inhibition: Active
[14]
  inhibition: Active
[15]
  Activity: Active
[16]
  inhibition: Active
[17]
  inhibition: Active
[18]
  inhibition: inactive
[19]
  Activity: inactive
[20]
  Activity: Active
[21]
  Activity: inactive
[22]
  inhibition: Active
[23]
  Activity: Active
[24]
  inhibition: inactive
[25]
  inhibition: Active
[26]
  Activity: Active
[27]
  inhibition: Active
[28]
  inhibition: inactive
[29]
  inhibition: inactive
[30]
  inhibition: Active
[31]
  inhibition: Active
